ChEMBL document CHEMBL3611968, “Reengineered tricyclic anti-cancer agents” (Bioorg Med Chem, 2015)
Values belong to the compound of their own block, whether it stands above or below them. Activity calls are given as the source filed them. No cut-off for these calls is given here.

Tests used:
NCI-H1650 = assay: Cytotoxicity against human NCI-H1650 cells assessed as growth inhibition after 48 hrs by MTT assay; format: functional
Outline: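 H1650 cells were exposed to drug for 48 h at five concentrations bracketing 1–40 μM in 10 μM steps, with MTT read-out. GI50 is given only where the data form a sigmoidal dose response.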

[1] = Oral bioavailability in mouse at 100 mg/kg; format: ADME, organism-based; conditions: in vivo
[2] = AUClast in mouse at 100 mg/kg, po; format: ADME, organism-based; conditions: in vivo
[3] = Cmax in mouse at 25 mg/kg, ip; format: ADME, organism-based; design: dose 25 mg/kg, route intraperitoneal; conditions: in vivo
[4] = Half life in mouse at 1 mg/kg, iv; format: ADME, organism-based; conditions: in vivo
[5] = AUClast in mouse at 25 mg/kg, ip; format: ADME, organism-based; conditions: in vivo
[6] = AUCinfinity in mouse at 100 mg/kg, ip administered through DMA/solutol/water; format: ADME, organism-based; design: dose 100 mg/kg, route intraperitoneal, time infinity; conditions: in vivo
[7] = AUClast in mouse at 100 mg/kg, ip administered through DMA/solutol/water; format: ADME, organism-based; conditions: in vivo
[8] = AUClast in mouse at 25 mg/kg, po; format: ADME, organism-based; conditions: in vivo
[9] = Tmax in mouse at 100 mg/kg, ip administered through DMA/solutol/water; format: ADME, organism-based; conditions: in vivo
[10] = Bioavailability in mouse at 100 mg/kg, ip administered through DMA/solutol/water; format: ADME, organism-based; conditions: in vivo
[11] = AUClast in mouse at 1 mg/kg, iv; format: ADME, organism-based; conditions: in vivo
[12] = AUCinfinity in mouse at 25 mg/kg, po; format: ADME, organism-based; design: dose 25 mg/kg, route oral, time infinity; conditions: in vivo
[13] = Clearance in mouse at 1 mg/kg, iv; format: ADME, organism-based; conditions: in vivo
[14] = AUCinfinity in mouse at 25 mg/kg, ip; format: ADME, organism-based; design: dose 25 mg/kg, time infinity, route intraperitoneal; conditions: in vivo
[15] = Volume of distribution at steady state in mouse at 1 mg/kg, iv; format: ADME, organism-based; conditions: in vivo, read-out: Vdss
[16] = Tmax in mouse at 25 mg/kg, ip; format: ADME, organism-based; conditions: in vivo
[17] = Cmax in mouse at 100 mg/kg, po; format: ADME, organism-based; design: dose 100 mg/kg, route oral; conditions: in vivo
[18] = Cmax in mouse at 100 mg/kg, ip administered through DMA/solutol/water; format: ADME, organism-based; design: dose 100 mg/kg, route intraperitoneal; conditions: in vivo
[19] = Cmax in mouse at 25 mg/kg, po; format: ADME, organism-based; design: dose 25 mg/kg, route oral; conditions: in vivo
[20] = Tmax in mouse at 25 mg/kg, po; format: ADME, organism-based; conditions: in vivo
[21] = Bioavailability in mouse at 25 mg/kg, ip; format: ADME, organism-based; conditions: in vivo
[22] = AUCinfinity in mouse at 1 mg/kg, iv; format: ADME, organism-based; design: dose 1 mg/kg, time infinity, route intravenous; conditions: in vivo
[23] = Tmax in mouse at 100 mg/kg, po; format: ADME, organism-based; conditions: in vivo
[24] = Oral bioavailability in mouse at 25 mg/kg; format: ADME, organism-based; conditions: in vivo

Compound: O=S(=O)(NCCCN1c2ccccc2CCc2ccccc21)c1ccc(OC(F)(F)F)cc1
GI50 (NCI-H1650; NCI-H1650, 48 h): 22 µM

Compound: Cc1nn(C)c(Cl)c1S(=O)(=O)NCCCN1c2ccccc2CCc2ccccc21
GI50 (NCI-H1650; NCI-H1650, 48 h): > 40 µM

Compound: O=S(=O)(NCCCN1c2ccccc2CCc2ccc(Cl)cc21)c1ccc(Cl)cc1F
GI50 (NCI-H1650; NCI-H1650, 48 h): 20.8 µM

Compound: COC(=O)NCCCCN1c2ccccc2Sc2ccc(Cl)cc21
GI50 (NCI-H1650; NCI-H1650, 48 h): > 40 µM

Compound: CC(=O)Nc1ccc(S(=O)(=O)NCCCN2c3ccccc3CCc3ccc(Cl)cc32)cc1
GI50 (NCI-H1650; NCI-H1650, 48 h): 15 µM

Compound: N#Cc1ccc(S(=O)(=O)NCCCN2c3ccccc3CCc3ccc(Cl)cc32)cc1
GI50 (NCI-H1650; NCI-H1650, 48 h): 20 µM

Compound: O=S(=O)(NCCCN1c2ccccc2OCc2cccnc21)c1ccc(OC(F)(F)F)cc1
GI50 (NCI-H1650; NCI-H1650, 48 h): 19.1 µM

bioavailability [1]: 50%
AUC(0-t) [2]: 18500 ng·h/mL
Cmax [3]: 2240 ng/mL
half-life [4]: 0.81 h
AUC(0-t) [5]: 5700 ng·h/mL
AUC(0-inf) [6]: 34700 ng·h/mL
AUC(0-t) [7]: 34700 ng·h/mL
AUC(0-t) [8]: 3300 ng·h/mL
Tmax [9]: 1 h
bioavailability [10]: 94%
AUC(0-t) [11]: 370 ng·h/mL
AUC(0-inf) [12]: 3460 ng·h/mL
clearance [13]: 44 mL/min/kg
AUC(0-inf) [14]: 5790 ng·h/mL
Vd [15]: 1.61 L/kg
Tmax [16]: 1 h
Cmax [17]: 4880 ng/mL
Cmax [18]: 6490 ng/mL
Cmax [19]: 1310 ng/mL
Tmax [20]: 1 h
bioavailability [21]: 62%
AUC(0-inf) [22]: 376 ng·h/mL
Tmax [23]: 2 h
bioavailability [24]: 36%
Compound: O=S(=O)(NC[C@H](O)CN1c2ccccc2CCc2ccccc21)c1ccc(OC(F)(F)F)cc1
GI50 (NCI-H1650; NCI-H1650, 48 h): 15 µM

Compound: O=S(=O)(NCC/C=C1/c2ccccc2Sc2ccc(Cl)cc21)c1ccc(Cl)cc1
GI50 (NCI-H1650; NCI-H1650, 48 h): > 40 µM

Compound: O=S(=O)(NCCCN1c2ccccc2CCc2ccccc21)c1cnc(Cl)c(Br)c1
GI50 (NCI-H1650; NCI-H1650, 48 h): > 40 µM

Compound: CS(=O)(=O)c1ccc(S(=O)(=O)NCCCN2c3ccccc3CCc3ccc(Cl)cc32)cc1
GI50 (NCI-H1650; NCI-H1650, 48 h): 15.1 µM

Compound: CC(=O)NCCCN1c2ccccc2Sc2ccc(Cl)cc21
GI50 (NCI-H1650; NCI-H1650, 48 h): > 40 µM

Compound: O=C(NCCCN1c2ccccc2CCc2ccc(Cl)cc21)c1ccccc1
GI50 (NCI-H1650): inactive

Compound: O=S(=O)(NC1CCC2(OC1)c1ccccc1CCc1ccccc12)c1ccccc1 (stereo unspecified)
GI50 (NCI-H1650; NCI-H1650, 48 h): 22 µM

Compound: O=S(=O)(NCCCN1c2ccccc2Sc2ccc(Cl)cc21)c1ccc(Oc2ccccc2)cc1
GI50 (NCI-H1650; NCI-H1650, 48 h): > 40 µM

Compound: O=S(=O)(c1ccc(Cl)cc1)N1CCCCC1CCN1c2ccccc2CCc2ccccc21 (stereo unspecified)
GI50 (NCI-H1650): inactive

Compound: NCCCN1c2ccccc2CCc2ccc(Cl)cc21
GI50 (NCI-H1650; NCI-H1650, 48 h): 10 µM
